Experimental data: ChEMBL document CHEMBL3576866, “Discovery of a Cyclic Boronic Acid β-Lactamase Inhibitor (RPX7009) with Utility vs Class A Serine Carbapenemases” (J Med Chem, 2015)

How the values were obtained:
Klebsiella pneumoniae [1] = experiment: Inhibition of Klebsiella pneumoniae KP1008 KPC-2 assessed as biapenem MIC at 4 ug/ml by broth microdilution method
How it was run: (§1)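 CLSI broth microdilution (M07-A9, 2012) MIC of the carbapenem against clinical serine carbapenemase-producing strain, tested alone and with the inhibitor held at a fixed 4 μg/mL.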

Klebsiella pneumoniae [2] = experiment: Inhibition of Klebsiella pneumoniae KP1087 KPC-2 assessed as imipenem MIC at 4 ug/ml by broth microdilution method
How it was run: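 CLSI broth microdilution (M07-A9) against clinical K. pneumoniae strain KP1087 (KPC-2, CTX-M-15, SHV-11, TEM-1); carbapenem MIC (μg/mL) read with the inhibitor held at a fixed 4 μg/mL, alongside carbapenem alone.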

[3] = biological target: Class A carbapenemase KPC-2 (Escherichia coli) (UniProt A8DS27); experiment: Inhibition of Escherichia coli EC1007 KPC-3 assessed as biapenem MIC at 4 ug/ml by broth microdilution method
[4] = biological target: T1, Beta-lactamase SHV-1 (Klebsiella pneumoniae) (UniProt P0AD64); experiment: Inhibition of Klebsiella pneumoniae KP1082 SHV-1 assessed as biapenem MIC at 4 ug/ml by broth microdilution method; how it was run: as §1
T1 sequence (whole entry): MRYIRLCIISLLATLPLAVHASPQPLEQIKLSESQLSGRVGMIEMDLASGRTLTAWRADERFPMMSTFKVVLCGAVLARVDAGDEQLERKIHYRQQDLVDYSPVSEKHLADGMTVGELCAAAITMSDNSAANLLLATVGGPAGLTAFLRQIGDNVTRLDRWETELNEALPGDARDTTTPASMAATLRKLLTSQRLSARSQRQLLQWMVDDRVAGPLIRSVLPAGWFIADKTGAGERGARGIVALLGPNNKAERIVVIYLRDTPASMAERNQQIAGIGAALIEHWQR

[5] = biological target: Beta lactamase TEM-1 (Klebsiella pneumoniae) (UniProt Q7B899); experiment: Inhibition of Klebsiella pneumoniae KP1087 TEM-1 assessed as biapenem MIC at 4 ug/ml by broth microdilution method
How it was run: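 Carbapenem MIC by CLSI broth microdilution (M07-A9), carbapenem titrated with inhibitor held at fixed 4 μg/mL, against clinical serine-carbapenemase-producing strain KP1087 (KPC-2, CTX-M-15, SHV-11, TEM-1; double porin mutant).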

[6] = biological target: Class A carbapenemase KPC-2 (Escherichia coli) (UniProt A8DS27); experiment: Inhibition of Escherichia coli EC1007 KPC-3 assessed as meropenem MIC at 4 ug/ml by broth microdilution method
[7] = Clearance in rat at 100 mg/kg, iv administered as 0.5 hrs infusion by HPLC-MS method; assay type: ADME, organism-based; conditions: in vivo
[8] = biological target: Beta-lactamase (Enterobacter cloacae) (UniProt P05364); experiment: Inhibition of Enterobacter cloacae ECL1002 AmpC assessed as cefepime MIC at 4 ug/ml by broth microdilution method
Klebsiella pneumoniae [9] = experiment: Inhibition of Klebsiella pneumoniae KP1004 SHV-11 assessed as biapenem MIC at 4 ug/ml by broth microdilution method; how it was run: as §1
Escherichia coli = experiment: Inhibition of Escherichia coli EC1009 TEM-10 assessed as cefepime MIC at 4 ug/ml by broth microdilution method
How it was run: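 CLSI broth microdilution (M07-A9) against clinical strains expressing serine β-lactamases.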

Klebsiella pneumoniae [10] = experiment: Inhibition of Klebsiella pneumoniae KP1087 CTX-M-15 assessed as meropenem MIC at 4 ug/ml by broth microdilution method; how it was run: as §1
[11] = Cmax in rat at 1000 mg/kg, iv administered as 0.5 hrs infusion by HPLC-MS method; assay type: ADME, organism-based; design: dose 1000 mg/kg, route intravenous; conditions: in vivo
Enterobacter cloacae = experiment: Inhibition of Enterobacter cloacae ECL1058 SHV-11 assessed as meropenem MIC at 4 ug/ml by broth microdilution method
Klebsiella pneumoniae [12] = experiment: Inhibition of Klebsiella pneumoniae KP1009 CTX-M-15 assessed as cefepime MIC at 4 ug/ml by broth microdilution method
Klebsiella pneumoniae [13] = experiment: In vivo inhibition of KPC in Klebsiella pneumoniae KP1074 in Swiss webster neutropenic mouse lung infection model assessed as meropenem deltalog10CFU in lung at 50 mg/kg, ip administered every 2 hrs starting at 2 hrs postinfection measured after 24 hrs; assay type: functional
Klebsiella pneumoniae [14] = experiment: Inhibition of Klebsiella pneumoniae KP1008 KPC-2 assessed as imipenem MIC at 4 ug/ml by broth microdilution method; how it was run: as §1
Klebsiella oxytoca [15] = experiment: Inhibition of Klebsiella oxytoca KX1017 SHV-30 assessed as biapenem MIC at 4 ug/ml by broth microdilution method
[16] = biological target: Carbapenem-hydrolyzing beta-lactamase KPC (Klebsiella oxytoca) (UniProt Q848S6); experiment: Inhibition of Klebsiella oxytoca KX1019 KPC-2 assessed as meropenem MIC at 4 ug/ml by broth microdilution method; how it was run: as §1
Klebsiella oxytoca [17] = experiment: Inhibition of Klebsiella oxytoca KX1017 SHV-30 assessed as imipenem MIC at 4 ug/ml by broth microdilution method
[18] = biological target: Beta lactamase TEM-1 (Klebsiella pneumoniae) (UniProt Q7B899); experiment: Inhibition of Klebsiella pneumoniae KP1084 TEM-1 assessed as biapenem MIC at 4 ug/ml by broth microdilution method
[19] = biological target: Beta lactamase TEM-1 (Klebsiella pneumoniae) (UniProt Q7B899); experiment: Inhibition of Klebsiella pneumoniae KP1004 TEM-1 assessed as biapenem MIC at 4 ug/ml by broth microdilution method; how it was run: as §1
Klebsiella pneumoniae [20] = experiment: Inhibition of Klebsiella pneumoniae KP1004 KPC-2 assessed as imipenem MIC at 4 ug/ml by broth microdilution method; how it was run: as §1
[21] = Clearance in rat at 300 mg/kg, iv administered as 0.5 hrs infusion by HPLC-MS method; assay type: ADME, organism-based; conditions: in vivo

In the case of `O=C(O)C[C@@H]1CC[C@H](NC(=O)Cc2cccs2)B(O)O1` [VABORBACTAM], the MIC (Klebsiella pneumoniae [1]) is reported as ≤ 0.06 µg/mL, the MIC (Klebsiella pneumoniae [2]) is reported as 0.25 µg/mL and the MIC [3] is reported as < 0.06 µg/mL. The MIC [4] was < 0.06 µg/mL, the MIC [5] was 0.25 µg/mL and the MIC [6] was < 0.06 µg/mL. For the same molecule, the clearance [7] was 26.7 mL/min/kg, the MIC [8] was 0.5 µg/mL and the MIC (Klebsiella pneumoniae [9]) was ≤ 0.06 µg/mL. It also gave an MIC (Escherichia coli) of 4 µg/mL, an MIC (Klebsiella pneumoniae [10]) of 1 µg/mL and a Cmax [11] of 2600 µg/mL. The MIC (Enterobacter cloacae) was < 0.06 µg/mL, the MIC (Klebsiella pneumoniae [12]) was 2 µg/mL and the deltalog10CFU (Klebsiella pneumoniae [13]) was -2.03. For the same molecule, the MIC (Klebsiella pneumoniae [14]) was ≤ 0.06 µg/mL, the MIC (Klebsiella oxytoca [15]) was < 0.06 µg/mL and the MIC [16] was < 0.06 µg/mL. For the same molecule, the MIC (Klebsiella oxytoca [17]) was 0.13 µg/mL, the MIC [18] was 0.25 µg/mL and the MIC [19] was < 0.06 µg/mL. The MIC (Klebsiella pneumoniae [20]) was ≤ 0.06 µg/mL and the clearance [21] was 21 mL/min/kg.
